In brackets after ≈: the same amount, converted by molar mass.
Experiments:
Type in all cases: functional
[1] = system: Staphylococcus epidermidis; assay: Antibacterial activity against methicillin-resistant Staphylococcus epidermidis 10-1 after 18 hrs by two fold serial dilution method; settings: 10-1, 18 h
Outline: (§1)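 Agar two-fold serial dilution in melted Mueller-Hinton agar, 128 to 0.008 μg/mL. Plates inoculated with 10⁴ cfu, incubated 35 °C for 18 h. MIC taken as lowest concentration giving no visible growth on the plate.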

Escherichia coli [2] = assay: Antibacterial activity against Escherichia coli 09-1 after 18 hrs by two fold serial dilution method; settings: 09-1, 18 h
Outline: (§2)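 Agar two-fold serial dilution in melted Mueller-Hinton agar, final concentrations 128 down to 0.008 μg/mL. Plates inoculated with 10⁴ cfu and incubated at 35 °C for 18 h. MIC taken as the lowest concentration giving no visible growth on the plate.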

Staphylococcus aureus [3] = assay: Antibacterial activity against Staphylococcus aureus ATCC 25923 after 18 hrs by two fold serial dilution method; settings: ATCC 25923, 18 h; outline: as §2
Enterococcus faecium [4] = assay: Antibacterial activity against Enterococcus faecium 09-6 after 18 hrs by two fold serial dilution method; settings: 09-6, 18 h; outline: as §2
Staphylococcus aureus [5] = assay: Antibacterial activity against methicillin-sensitive Staphylococcus aureus 10-2 after 18 hrs by two fold serial dilution method; settings: 10-2, 18 h; outline: as §2
Staphylococcus aureus [6] = assay: Antibacterial activity against methicillin-resistant Staphylococcus aureus 10-4 after 18 hrs by two fold serial dilution method; settings: 10-4, 18 h; outline: as §1
Klebsiella pneumoniae [7] = assay: Antibacterial activity against Klebsiella pneumoniae 09-2 after 18 hrs by two fold serial dilution method; settings: 09-2, 18 h; outline: as §2
Pseudomonas aeruginosa [8] = assay: Antibacterial activity against Pseudomonas aeruginosa 10-1 after 18 hrs by two fold serial dilution method; settings: 10-1, 18 h; outline: as §2
Pseudomonas aeruginosa [9] = assay: Antibacterial activity against Pseudomonas aeruginosa 10-3 after 18 hrs by two fold serial dilution method; settings: 10-3, 18 h; outline: as §2
Enterococcus faecium [10] = assay: Antibacterial activity against Enterococcus faecium 09-1 after 18 hrs by two fold serial dilution method; settings: 09-1, 18 h; outline: as §2
Klebsiella pneumoniae [11] = assay: Antibacterial activity against Klebsiella pneumoniae 10-3 infected KM mouse systemic infection model assessed as decrease in mouse mortality administered orally twice after 1 and 4 hrs post infection measured up to 7 days; settings: 10-3, po
Outline: (§3)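 Strains grown on MH agar at 35 °C for 18 h, suspended in gastric mucin. Male KM mice (19–21 g), groups of 10, infected intraperitoneally with 0.5 mL at 5–10× MLD. Four oral dose levels per drug at 1 and 4 h post infection. Mortality followed 7 days; ED50 with 95% confidence limits by Bliss method.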

Escherichia coli [12] = assay: Antibacterial activity against Escherichia coli 09-2 after 18 hrs by two fold serial dilution method; settings: 09-2, 18 h; outline: as §2
Staphylococcus aureus [13] = assay: Antibacterial activity against methicillin-resistant Staphylococcus aureus 10-1 after 18 hrs by two fold serial dilution method; settings: 10-1, 18 h; outline: as §1
Klebsiella pneumoniae [14] = assay: Antibacterial activity against Klebsiella pneumoniae 10-1 after 18 hrs by two fold serial dilution method; settings: 10-1, 18 h; outline: as §2
Staphylococcus aureus [15] = assay: Antibacterial activity against methicillin-sensitive Staphylococcus aureus 10-3 after 18 hrs by two fold serial dilution method; settings: 10-3, 18 h; outline: as §2
Staphylococcus aureus [16] = assay: Antibacterial activity against methicillin-sensitive Staphylococcus aureus 10-6 after 18 hrs by two fold serial dilution method; settings: 10-6, 18 h; outline: as §2
Enterococcus faecalis [17] = assay: Antibacterial activity against Enterococcus faecalis 09-1 after 18 hrs by two fold serial dilution method; settings: 09-1, 18 h; outline: as §2
Staphylococcus aureus [18] = assay: Antibacterial activity against methicillin-sensitive Staphylococcus aureus 10-1 after 18 hrs by two fold serial dilution method; settings: 10-1, 18 h; outline: as §2
Staphylococcus aureus [19] = assay: Antibacterial activity against methicillin-sensitive Staphylococcus aureus 10-5 after 18 hrs by two fold serial dilution method; settings: 10-5, 18 h; outline: as §2
[20] = system: Staphylococcus epidermidis; assay: Antibacterial activity against methicillin-resistant Staphylococcus epidermidis 10-4 infected KM mouse systemic infection model assessed as decrease in mouse mortality administered orally twice after 1 and 4 hrs post infection measured up to 7 days; settings: 10-4, po; outline: as §3
Enterococcus faecium [21] = assay: Antibacterial activity against Enterococcus faecium 09-3 after 18 hrs by two fold serial dilution method; settings: 09-3, 18 h; outline: as §2
Staphylococcus aureus [22] = assay: Antibacterial activity against methicillin-resistant Staphylococcus aureus 10-2 after 18 hrs by two fold serial dilution method; settings: 10-2, 18 h; outline: as §1
Pseudomonas aeruginosa [23] = assay: Antibacterial activity against Pseudomonas aeruginosa 10-2 after 18 hrs by two fold serial dilution method; settings: 10-2, 18 h; outline: as §2
Enterococcus faecium [24] = assay: Antibacterial activity against Enterococcus faecium 09-5 after 18 hrs by two fold serial dilution method; settings: 09-5, 18 h; outline: as §2
Staphylococcus aureus [25] = assay: Antibacterial activity against methicillin-resistant Staphylococcus aureus 10-2 infected KM mouse systemic infection model assessed as decrease in mouse mortality administered orally twice after 1 and 4 hrs post infection measured up to 7 days; settings: 10-2, po; outline: as §3
Enterococcus faecium [26] = assay: Antibacterial activity against Enterococcus faecium 09-4 after 18 hrs by two fold serial dilution method; settings: 09-4, 18 h; outline: as §2
[27] = system: Staphylococcus epidermidis; assay: Antibacterial activity against methicillin-sensitive Staphylococcus epidermidis 10-2 after 18 hrs by two fold serial dilution method; settings: 10-2, 18 h; outline: as §2
Staphylococcus aureus [28] = assay: Antibacterial activity against methicillin-resistant Staphylococcus aureus 10-3 after 18 hrs by two fold serial dilution method; settings: 10-3, 18 h; outline: as §1
[29] = system: Staphylococcus epidermidis; assay: Antibacterial activity against methicillin-resistant Staphylococcus epidermidis 10-2 after 18 hrs by two fold serial dilution method; settings: 10-2, 18 h; outline: as §1
Enterococcus faecium [30] = assay: Antibacterial activity against Enterococcus faecium 09-2 after 18 hrs by two fold serial dilution method; settings: 09-2, 18 h; outline: as §2
Escherichia coli [31] = assay: Antibacterial activity against Escherichia coli 10-3 after 18 hrs by two fold serial dilution method; settings: 10-3, 18 h; outline: as §2
Escherichia coli [32] = assay: Antibacterial activity against Escherichia coli ATCC 25922 after 18 hrs by two fold serial dilution method; settings: ATCC 25922, 18 h; outline: as §2
[33] = system: Staphylococcus epidermidis; assay: Antibacterial activity against methicillin-resistant Staphylococcus epidermidis 10-4 after 18 hrs by two fold serial dilution method; settings: 10-4, 18 h; outline: as §1
Pseudomonas aeruginosa [34] = assay: Antibacterial activity against Pseudomonas aeruginosa ATCC 27853 after 18 hrs by two fold serial dilution method; settings: ATCC 27853, 18 h; outline: as §2
Pseudomonas aeruginosa [35] = assay: Antibacterial activity against Pseudomonas aeruginosa 10-1 infected KM mouse systemic infection model assessed as decrease in mouse mortality administered orally twice after 1 and 4 hrs post infection measured up to 7 days; settings: 10-1, po; outline: as §3
[36] = system: Staphylococcus epidermidis; assay: Antibacterial activity against methicillin-sensitive Staphylococcus epidermidis 10-1 after 18 hrs by two fold serial dilution method; settings: 10-1, 18 h; outline: as §2
Klebsiella pneumoniae [37] = assay: Antibacterial activity against Klebsiella pneumoniae 10-3 after 18 hrs by two fold serial dilution method; settings: 10-3, 18 h; outline: as §2
Escherichia coli [38] = assay: Antibacterial activity against Escherichia coli 10-1 after 18 hrs by two fold serial dilution method; settings: 10-1, 18 h; outline: as §2
Escherichia coli [39] = assay: Antibacterial activity against Escherichia coli 10-2 after 18 hrs by two fold serial dilution method; settings: 10-2, 18 h; outline: as §2
Escherichia coli [40] = assay: Antibacterial activity against Escherichia coli 09-3 after 18 hrs by two fold serial dilution method; settings: 09-3, 18 h; outline: as §2
Streptococcus pneumoniae = assay: Antibacterial activity against Streptococcus pneumoniae 10-1 after 18 hrs by two fold serial dilution method; settings: 10-1, 18 h; outline: as §2
Staphylococcus aureus [41] = assay: Antibacterial activity against methicillin-sensitive Staphylococcus aureus 10-4 after 18 hrs by two fold serial dilution method; settings: 10-4, 18 h; outline: as §2
Enterococcus faecalis [42] = assay: Antibacterial activity against Enterococcus faecalis 09-2 after 18 hrs by two fold serial dilution method; settings: 09-2, 18 h; outline: as §2
Escherichia coli [43] = assay: Antibacterial activity against Escherichia coli 10-2 infected KM mouse systemic infection model assessed as decrease in mouse mortality administered orally twice after 1 and 4 hrs post infection measured up to 7 days; settings: 10-2, po; outline: as §3

Compound: CO/N=C1\CN(c2nc3c(cc2F)c(=O)c(C(=O)O)cn3C2CC2)CC1CN (centres undefined) [GEMIFLOXACIN]
- MIC [1]: 0.25 µg/mL (≈ 0.642 µM)
- MIC (Escherichia coli [2]): 16 µg/mL (≈ 41.1 µM)
- MIC (Staphylococcus aureus [3]): 0.008 µg/mL (≈ 0.0205 µM)
- MIC (Enterococcus faecium [4]): 0.03 µg/mL (≈ 0.077 µM)
- MIC (Staphylococcus aureus [5]): 2 µg/mL (≈ 5.14 µM)
- MIC (Staphylococcus aureus [6]): 16 µg/mL (≈ 41.1 µM)
- MIC (Klebsiella pneumoniae [7]): 16 µg/mL (≈ 41.1 µM)
- MIC (Pseudomonas aeruginosa [8]): 0.25 µg/mL (≈ 0.642 µM)
- MIC (Pseudomonas aeruginosa [9]): 2 µg/mL (≈ 5.14 µM)
- MIC (Enterococcus faecium [10]): 16 µg/mL (≈ 41.1 µM)
- ED50 (Klebsiella pneumoniae [11]): 108 mg/kg
- MIC (Escherichia coli [12]): 32 µg/mL (≈ 82.2 µM)
- MIC (Staphylococcus aureus [13]): 16 µg/mL (≈ 41.1 µM)
- MIC (Klebsiella pneumoniae [14]): 0.015 µg/mL (≈ 0.0385 µM)
- MIC (Staphylococcus aureus [15]): 0.06 µg/mL (≈ 0.154 µM)
- MIC (Staphylococcus aureus [16]): 0.008 µg/mL (≈ 0.0205 µM)
- MIC (Enterococcus faecalis [17]): 2 µg/mL (≈ 5.14 µM)
- MIC (Staphylococcus aureus [18]): 0.008 µg/mL (≈ 0.0205 µM)
- MIC (Staphylococcus aureus [19]): 0.5 µg/mL (≈ 1.28 µM)
- ED50 [20]: 24 mg/kg
- MIC (Enterococcus faecium [21]): 4 µg/mL (≈ 10.3 µM)
- MIC (Staphylococcus aureus [22]): 0.5 µg/mL (≈ 1.28 µM)
- MIC (Pseudomonas aeruginosa [23]): 16 µg/mL (≈ 41.1 µM)
- MIC (Enterococcus faecium [24]): 16 µg/mL (≈ 41.1 µM)
- ED50 (Staphylococcus aureus [25]): 14.9 mg/kg
- MIC (Enterococcus faecium [26]): 0.03 µg/mL (≈ 0.077 µM)
- MIC [27]: 16 µg/mL (≈ 41.1 µM)
- MIC (Staphylococcus aureus [28]): 16 µg/mL (≈ 41.1 µM)
- MIC [29]: 0.5 µg/mL (≈ 1.28 µM)
- MIC (Enterococcus faecium [30]): 16 µg/mL (≈ 41.1 µM)
- MIC (Escherichia coli [31]): 4 µg/mL (≈ 10.3 µM)
- MIC (Escherichia coli [32]): 0.008 µg/mL (≈ 0.0205 µM)
- MIC [33]: 4 µg/mL (≈ 10.3 µM)
- MIC (Pseudomonas aeruginosa [34]): 0.5 µg/mL (≈ 1.28 µM)
- ED50 (Pseudomonas aeruginosa [35]): 129 mg/kg
- MIC [36]: 2 µg/mL (≈ 5.14 µM)
- MIC (Klebsiella pneumoniae [37]): 0.5 µg/mL (≈ 1.28 µM)
- MIC (Escherichia coli [38]): 16 µg/mL (≈ 41.1 µM)
- MIC (Escherichia coli [39]): 0.25 µg/mL (≈ 0.642 µM)
- MIC (Escherichia coli [40]): 16 µg/mL (≈ 41.1 µM)
- MIC (Streptococcus pneumoniae): 0.015 µg/mL (≈ 0.0385 µM)
- MIC (Staphylococcus aureus [41]): 0.015 µg/mL (≈ 0.0385 µM)
- MIC (Enterococcus faecalis [42]): 4 µg/mL (≈ 10.3 µM)
- ED50 (Escherichia coli [43]): 6.86 mg/kg
